Data set [1] concerns BALB/c nude mouse LNCaP xenograft. Nature of the data set: MicroPET in LNCaP xenograft mouse. The following applies: 68Ga-labeled, i.v. It counts as in vivo. The gist of the method:
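Purified 68Ga-labelled test conjugates (50 MBq/nmol) were sterile-filtered and 100 µl injected into the tail vein of BALB/c nude mice bearing LNCaP xenografts under 2% sevoflurane. Two tracers were compared in the same mouse. Blocking used 100-fold excess of unlabelled compound, imaged 2 h post-injection.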

Data set [2] concerns the target Recombinant human PSMA (rhPSMA) (Homo sapiens, UniProt Q04609). Nature of the data set: NAALADase assay. It counts as biochemical.
Data set [3] has as its target PSMA positive LNCaP cells (Homo sapiens, UniProt Q04609). Kind of data set: Internalization assay on LNCaP cells. Particulars: 30 nM radiolabeled compound, 45 min; 177Lu-labeled, except CIM 99mTc-labeled. It counts as cell-based. The gist of the method: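 Poly-L-lysine-coated wells were seeded with 10⁵ LNCaP cells in RPMI (10% FCS, 1% L-glutamine) and held overnight at 37 °C. Cells took up 30 nM radiolabelled test compound in Opti-MEM for 45 min at 37 °C or 4 °C, with 2-PMPA block or DMSO, in triplicate. Surface-bound tracer came off in two 5-min 50 mM glycine pH 2.8 washes and internalized tracer in 0.3 M NaOH lysate. All fractions were gamma-counted against a ligand standard.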

Chain of Recombinant human PSMA (rhPSMA) (Q04609 whole entry): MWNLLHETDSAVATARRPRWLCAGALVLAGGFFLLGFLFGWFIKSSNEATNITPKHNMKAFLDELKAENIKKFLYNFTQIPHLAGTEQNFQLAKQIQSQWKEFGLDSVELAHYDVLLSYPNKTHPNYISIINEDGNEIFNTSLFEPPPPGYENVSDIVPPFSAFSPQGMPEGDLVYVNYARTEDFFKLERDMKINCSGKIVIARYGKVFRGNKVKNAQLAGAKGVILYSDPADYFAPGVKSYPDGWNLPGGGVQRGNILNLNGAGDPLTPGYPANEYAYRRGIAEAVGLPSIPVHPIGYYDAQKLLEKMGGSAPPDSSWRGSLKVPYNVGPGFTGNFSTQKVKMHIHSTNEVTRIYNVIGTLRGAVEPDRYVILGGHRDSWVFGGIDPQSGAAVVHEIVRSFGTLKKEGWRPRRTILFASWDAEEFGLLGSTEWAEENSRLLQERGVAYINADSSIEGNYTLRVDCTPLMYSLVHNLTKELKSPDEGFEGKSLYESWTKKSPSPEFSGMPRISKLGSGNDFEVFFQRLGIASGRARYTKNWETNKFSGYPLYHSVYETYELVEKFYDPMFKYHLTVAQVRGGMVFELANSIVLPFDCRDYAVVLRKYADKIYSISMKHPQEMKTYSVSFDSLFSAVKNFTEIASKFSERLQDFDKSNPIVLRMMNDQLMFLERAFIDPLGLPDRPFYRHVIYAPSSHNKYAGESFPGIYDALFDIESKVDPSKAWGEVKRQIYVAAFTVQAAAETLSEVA
Chain of PSMA positive LNCaP cells (Q04609 whole entry): as above

What is called IC50 is the concentration at which inhibition is half-maximal. Turning to `O=C(O)CC[C@H](NC(=O)N[C@@H](CCCCNC(=O)[C@H](Cc1ccc2ccccc2c1)NC(=O)[C@H]1CC[C@H](CNC(=O)CN2CCN(CC(=O)O)CCN(CC(=O)O)CCN(CC(=O)O)CC2)CC1)C(=O)O)C(=O)O` [DOTA conjugate], the “Time after which the amount in the tumor begins to decrease” value in data set [1] was “approximately 15 min”. Besides, the concentration for half-maximal inhibition (IC50) in data set [2] was found to be 0.8 ± 0.3 nM. Besides, in data set [3], the “Absolute value of compound inside of the cells (amount internalized)” value was 3.7 ± 4.6%.

Values taken from article PMC4893637 (Theranostics, 2016).
